In ChEMBL document CHEMBL5365542, “Difluoromethyl-1,3,4-oxadiazoles Are Selective, Mechanism-Based, and Essentially Irreversible Inhibitors of Histone Deacetylase 6” (J Med Chem, 2023):
Positions count from the first letter of the chain named. Activity calls are given as the source filed them. No cut-off for these calls is given here.

Key:
[1] = system: T1, Histone deacetylase 6 (Danio rerio), F8W4B7 [H573A]; test: Irreversible inhibition of Danio rerio HDAC6 H573A mutant catalytic domain 2 assessed as enzyme catalysed ring opening by measuring reduction in 2-(benzylamino)-N'-(2,2,2-trifluoroacetyl)pyrimidine-5-carbohydrazide formation at 100 uM incubated overnight by LC-MS analysis
T1 sequence (whole entry): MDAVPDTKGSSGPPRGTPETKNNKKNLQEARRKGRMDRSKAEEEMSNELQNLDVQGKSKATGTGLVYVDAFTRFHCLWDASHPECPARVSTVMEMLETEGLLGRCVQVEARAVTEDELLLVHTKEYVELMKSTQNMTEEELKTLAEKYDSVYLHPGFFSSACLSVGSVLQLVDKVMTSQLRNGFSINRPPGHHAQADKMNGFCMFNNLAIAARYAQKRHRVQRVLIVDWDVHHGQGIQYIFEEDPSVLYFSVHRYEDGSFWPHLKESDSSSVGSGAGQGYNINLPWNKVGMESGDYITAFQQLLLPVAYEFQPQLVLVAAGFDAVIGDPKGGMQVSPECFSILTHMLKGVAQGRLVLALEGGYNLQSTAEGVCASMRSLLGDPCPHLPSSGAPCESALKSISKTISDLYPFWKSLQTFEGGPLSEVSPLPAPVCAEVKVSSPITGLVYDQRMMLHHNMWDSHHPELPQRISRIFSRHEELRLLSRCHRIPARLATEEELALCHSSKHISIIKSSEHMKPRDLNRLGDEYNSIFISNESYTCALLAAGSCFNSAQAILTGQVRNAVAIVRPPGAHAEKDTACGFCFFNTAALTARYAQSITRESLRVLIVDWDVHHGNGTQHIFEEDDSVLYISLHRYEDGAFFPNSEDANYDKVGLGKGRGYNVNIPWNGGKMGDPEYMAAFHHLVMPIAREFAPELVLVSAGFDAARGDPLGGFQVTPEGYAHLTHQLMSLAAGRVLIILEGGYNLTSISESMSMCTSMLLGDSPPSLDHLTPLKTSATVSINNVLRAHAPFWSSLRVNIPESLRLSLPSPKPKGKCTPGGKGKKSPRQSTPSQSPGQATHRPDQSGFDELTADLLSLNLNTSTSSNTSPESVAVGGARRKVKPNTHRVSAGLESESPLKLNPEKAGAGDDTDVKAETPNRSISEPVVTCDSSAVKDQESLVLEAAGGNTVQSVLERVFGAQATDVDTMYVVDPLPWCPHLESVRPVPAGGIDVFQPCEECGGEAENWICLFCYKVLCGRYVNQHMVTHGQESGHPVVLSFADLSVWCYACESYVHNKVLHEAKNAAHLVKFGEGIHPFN
How it was run: (§1)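 Zebrafish HDAC6 CD2 mutants were made by site-directed mutagenesis and expressed in BL21(DE3). Enzyme at 50 μM was incubated overnight with 100 μM inhibitor in 50 mM HEPES pH 7.5, 100 mM KCl, 1 mM TCEP, 5% glycerol; an enzyme-free control was included. Protein was methanol-precipitated and filtered, and products were analysed by C18 UPLC-MS with a 2-min gradient.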

[2] = target: Histone deacetylase 2 (Homo sapiens) (UniProt Q92769); test: (§2) Inhibition of C-terminal 6His-tagged human recombinant HDAC2 (1 to 488 residues) expressed in Sf9 insect cells using Z-Lys(Ac)-AMC as fluorogenic substrate at 10 uM preincubated for 60 mins followed by substrate addition and measured after 90 mins by microplate reader analysis relative to control; conditions: time 150.0 min
Histone deacetylase 2 (Homo sapiens), sequence (Q92769 whole entry, the tested form may be a part): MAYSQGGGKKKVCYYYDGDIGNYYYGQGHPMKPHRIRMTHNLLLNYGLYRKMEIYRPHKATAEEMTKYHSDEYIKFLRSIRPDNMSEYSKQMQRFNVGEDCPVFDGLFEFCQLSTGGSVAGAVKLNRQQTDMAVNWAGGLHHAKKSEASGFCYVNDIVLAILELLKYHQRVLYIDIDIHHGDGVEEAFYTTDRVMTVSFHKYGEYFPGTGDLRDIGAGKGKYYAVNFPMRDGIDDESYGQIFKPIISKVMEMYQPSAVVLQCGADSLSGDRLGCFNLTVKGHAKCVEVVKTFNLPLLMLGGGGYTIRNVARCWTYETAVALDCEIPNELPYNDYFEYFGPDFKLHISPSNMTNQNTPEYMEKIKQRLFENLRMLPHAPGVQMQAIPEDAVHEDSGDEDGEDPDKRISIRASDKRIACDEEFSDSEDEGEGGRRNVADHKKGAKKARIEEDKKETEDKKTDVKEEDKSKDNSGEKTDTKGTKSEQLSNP
How it was run: (§3)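 Human recombinant enzyme was preincubated with 3-fold inhibitor dilutions for 60 min at 25 °C in Tris-HCl pH 8.0 buffer with BSA. ZMAL (75 μM solution) was then added, and the mix was incubated 90 min at 37 °C (max 1% DMSO). Trypsin was added for 30 min at 37 °C, and fluorescence was read at ex 355/em 460. Tested at least twice in duplicate.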

[3] = target: Histone deacetylase 3/Nuclear receptor corepressor 2 (HDAC3/NCoR2) (Homo sapiens) (UniProt O15379+Q9Y618); test: as §2, with “His-tagged” for “6His-tagged”, “HDAC3” for “recombinant HDAC2”, “428 residues)/N-terminal GST tagged human NcoR2 (395 to 489” for “488”; conditions: time 150.0 min; how it was run: as §3
[4] = system: T2, Histone deacetylase 6 (Danio rerio), F8W4B7 [Y745F]; test: Irreversible inhibition of Danio rerio HDAC6 Y745F mutant catalytic domain 2 assessed as enzyme catalysed ring opening by measuring reduction in 2-(benzylamino)-N'-(2,2,2-trifluoroacetyl)pyrimidine-5-carbohydrazide formation at 100 uM incubated overnight by LC-MS analysis; how it was run: as §1
T2 sequence (whole entry): T1 sequence (whole entry) with A573H, Y745F

[5] = system: T1, Histone deacetylase 6 (Danio rerio), F8W4B7 [H573A]; test: Irreversible inhibition of Danio rerio HDAC6 H573A mutant catalytic domain 2 assessed as enzyme catalysed ring opening by measuring reduction in 2-(Benzylamino)pyrimidine-5-carbohydrazide formation at 100 uM incubated overnight by LC-MS analysis; how it was run: as §1

FC(F)c1nnc(-c2cnc(NCc3ccccc3)nc2)o1
inhibition [1]: Active | inhibition [2]: < 15% | inhibition [3]: < 15% | inhibition [4]: inactive | inhibition [5]: Active

FC(F)(F)c1nnc(-c2cnc(NCc3ccccc3)nc2)o1
inhibition [1]: Active | inhibition [2]: < 15% | inhibition [3]: < 15% | inhibition [4]: inactive | inhibition [5]: Active
